This note sets out measurements from PubChem BioAssay AID1556 (The Scripps Research Institute Molecular Screening Center, 2009).

The structures appear in SMILES notation. Out of some 290,000 compounds screened, about 1,300 (0.45%) were called active. This excerpt belongs to a sample that is enriched for actives. A number with no mark means an inactive call.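 Rule for the calls: active = inhibition above the mean plus 3 SD of all compounds in the same screening run (cut at about 4.5% in these data); inactive = the rest.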

The test system of the assay is metallo-beta-lactamase IMP-1 (Pseudomonas aeruginosa). The experiment in a line: inhibition of IMP-1 nitrocefin hydrolysis – biochemical, epi-absorbance readout, Pseudomonas aeruginosa enzyme, primary screen (AID 1556).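 Note: 0% = IMP-1 with DMSO and 100% = DMSO wells lacking enzyme.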 Particulars: purified IMP-1, nitrocefin hydrolysis, epi-absorbance fluorescence; at 5.6 µM; hits give high values. A digest of the protocol: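 Material – recombinant IMP-1 enzyme, purified · Amount – IMP-1 0.2 nM before substrate addition · Medium – HEPES buffer pH 7.1 with ZnSO4 and Brij 35 · Timing – 25 °C, 15 min preincubation, 25 min reaction · Measured by – plate fluorescence quenching by hydrolysis product, ex 480/em 530 nm · Read-out – percent enzyme inhibition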
What is called inhibition is the relative decrease from the control value, in per cent. For the compound `CCOc1cc(NC(=O)Nc2ccccc2)c(OCC)cc1NC(=O)CC`, the inhibition was 1.47%.

Take `CC(=O)Nc1ccc(S(=O)(=O)N(C)c2nc3ccccc3nc2Cl)cc1`: the inhibition is -0.55%.

As to `C=CCNC(=O)COc1coc(CN2CCN(Cc3ccccc3)CC2)cc1=O`, the inhibition is 2.52%.

On to `O=C(NCCCc1ccccc1)C(=O)NCC1OCCN1S(=O)(=O)c1ccccc1` (configuration not stated), for which the inhibition was -6.52%.

As to `Cc1ccc(CNC(=O)C(=O)c2cn(CC(=O)N3CCOCC3)c3ccccc23)cc1`, the inhibition was -2.82%.

For `Cc1cccc(OCC(=O)Nc2ccc(C(=O)O)cc2NC(=O)COc2cccc(C)c2)c1`, the inhibition was -0.18%.

On to `CCOCCCNC(=S)Nc1ccc2nc(N3CCN(CC)CC3)cc(C)c2c1`, for which the inhibition is -2%.

Regarding `COCCOC(=O)C1=C(C)NC(=O)NC1c1ccc(Cl)cc1` (configuration not stated), the inhibition was -2.42%.

Regarding `CCCOC1CCCN(C(=O)c2cc(COc3cncc(Cl)c3)on2)C1` (configuration not stated), the inhibition is -0.48%.

With `Cc1cccc2cc(CN(Cc3nnnn3Cc3ccccc3)C3CCCC3)c(=O)[nH]c12`, the inhibition is -0.68%.

Turning to `CC1=C(C(=O)Nc2ccccc2)C(c2ccco2)C(C#N)=C(SCC(N)=O)N1` (configuration not stated), the inhibition is -0.1%.

`COc1ccc(CNC(=O)CN(c2ccc(OC)c(Cl)c2)S(=O)(=O)c2ccc(C)cc2)cc1`: the inhibition is -0.9%.

For `CC(NC(=O)CCCC1CCCCC1)c1ccc(S(N)(=O)=O)cc1` (configuration not stated), the inhibition is -1.72%.

Turning to `Cc1ccccc1NC(=O)CN1C(=O)N/C(=C\c2cccn2-c2cccc(C(=O)O)c2)C1=O`, the inhibition is -2.07%.

For the compound `CN(CC1CCCO1)S(=O)(=O)c1ccc(C(=O)Nc2ccc(F)cc2)cc1` (configuration not stated), the inhibition is -2.19%.

Take `Cc1cccc(NS(=O)(=O)c2cc(Cl)ccc2Cl)n1`: the inhibition is 4.66% (active).

Turning to `CC(=O)Nc1ccccc1Sc1ccc2c3c(cccc13)C(=O)N(c1ccc(C)cc1)C2=O`, the inhibition was -1.41%.

With `Cc1ccccc1NC(=O)CSc1ccc2nnc(-c3ccccn3)n2n1`, the inhibition is -1.21%.

`O=C(c1ccccc1)N1N=C(c2ccccc2O)CC1c1ccc(Br)cc1` (configuration not stated): the inhibition is -4.1%.

With `O=C(N/N=C/c1c[nH]c2ccccc12)c1ccccc1O`, the inhibition was -3.56%.

Turning to `O=C(Nc1ccc(F)cc1)C(=O)c1cn(CC(=O)N2CCOCC2)c2ccccc12`, the inhibition was -5.04%.

On to `COc1ccc(OC)c(S(=O)(=O)N2CCCC(C(=O)NCCc3ccccc3)C2)c1` (configuration not stated), for which the inhibition was -0.65%.

`CCCCc1ccc(NC(=O)NCc2cccnc2)cc1`: the inhibition is -2.87%.

Take `O=C(c1cc(COc2cccc(C(F)(F)F)c2)on1)N1CCSCC1`: the inhibition was -1.37%.

As to `Cc1ccc(Oc2nc(-c3ccccn3)nc3ccccc23)cc1`, the inhibition was -3.21%.

With `N#Cc1c(Cl)nc(-c2cccnc2)nc1-c1ccccc1`, the inhibition was 9.55% (active).

Consider `O=C(NN1C(=O)C2C3C=CC(O3)C2C1=O)c1ccccc1` (configuration not stated), for which the inhibition is -2.31%.

As for `CC(=O)NC1=NC(=O)CS1`, the inhibition is 12.7% (active).

Take `NC(=O)c1ccc(NC(=O)COC(=O)c2c3c(nc4ccccc24)/C(=C\c2ccc4c(c2)OCO4)CCC3)cc1`: the inhibition was 19.6% (active).

Turning to `O=C1CC(Cc2ccccc2)C(=O)N1c1ccc(Cl)cn1` (configuration not stated), the inhibition is -3.13%.

Turning to `O=C1c2ccccc2C(=O)N1c1cccc2ccccc12`, the inhibition is -2.06%.

`COC(=O)C1=C(C)NC2=C(C(=O)c3ccccc32)C1c1ccc(-c2ccc(C(=O)O)cc2)o1` (configuration not stated): the inhibition is 21.7% (active).

In the case of `Cc1cc(-c2ccc(C)c(S(=O)(=O)NC(C)Cc3ccco3)c2)on1` (configuration not stated), the inhibition was -1.25%.

With `Cc1ccccc1CNC(=O)CCC(=O)N1Cc2ccccc2Oc2ncccc21`, the inhibition is -3.43%.

With `COc1ccc(C2c3[nH]c4ccccc4c3C[C@H]3C(=O)N(CC(C)C)CC(=O)N23)c(OC)c1` (some centres not stated), the inhibition was -2.7%.

Regarding `CCCCC(=O)Nc1ccccc1N1CCN(c2ccc(F)cc2)CC1`, the inhibition was -3.05%.

For `O=C(Nc1ccnn1C1CCN(C/C=C/c2ccc(F)cc2)CC1)C1CCCC1`, the inhibition was 0.74%.

For `CC(C)(O)C#Cc1ccc(CN2CCC(CO)(CCc3ccccc3)CC2)cc1`, the inhibition is -0.34%.

Turning to `CC1CCN(C(=O)CCNC(=O)c2ccccc2)CC1`, the inhibition is -1.09%.

Take `O=C(N/N=C/c1cc(Cl)cc([N+](=O)[O-])c1O)C(O)(c1ccccc1)c1ccccc1`: the inhibition was -3.33%.

On to `CCc1ccccc1NC(=O)CCOc1ccccc1`, for which the inhibition was -1.54%.

For the compound `CCOC(=O)C1=C(c2ccccc2)NC(=O)NC1c1cc(OC)c(OC)cc1OC` (configuration not stated), the inhibition is -2.08%.

For the compound `COc1cc(/C=C2/SC(=S)N(Cc3ccccc3)C2=O)cc(OC)c1O`, the inhibition is 10% (active).

`O=[N+]([O-])c1cc(Cl)cc(/C=N/NC(=S)Nc2cc(S(=O)(=O)N3CCOCC3)ccc2Cl)c1O`: the inhibition was -0.24%.

For the compound `COc1cccc(CNS(=O)(=O)c2ccc3c(c2)N(C(C)=O)CCS3)c1`, the inhibition is 0.57%.

Turning to `O=C(Nc1cccc(F)c1)[C@@H]1CCCN1`, the inhibition was -1.96%.

As to `O=C(NCc1cccc(Cl)c1)C1CCN(c2nnc(N3CCCC3=O)s2)CC1`, the inhibition is -2.2%.

Take `CCOC(=O)CCCNC(=O)COC(=O)/C=C/c1ccc2c(c1)OCO2`: the inhibition is -0.37%.

As to `COc1ccc(S(=O)(=O)N2CCOC2CNC(=O)C(=O)NCc2ccncc2)cc1C` (configuration not stated), the inhibition was -3.35%.

Take `Cc1cccc2c1cnn2C(=O)CCC(=O)NC1CCCCC1`: the inhibition is -3.55%.

For `Cc1cccc(N2CCN(C(=O)c3cccc(N4C(=O)C5C6C=CC(C6)C5C4=O)c3)CC2)c1C` (configuration not stated), the inhibition is -2.92%.

For `NS(=O)(=O)c1ccc(NC(=O)COC(=O)c2cc3ccccc3oc2=O)cc1`, the inhibition is -1.27%.

As for `Cc1ccc(C2C3=C(Nc4[nH]n(-c5ccccc5)c(=O)c42)c2ccccc2C3=O)cc1` (configuration not stated), the inhibition was -5.01%.

Turning to `Cc1nc(CN(C)C(=O)CC2C(=O)NCCN2Cc2ccc(F)cc2)cs1` (configuration not stated), the inhibition was -2.3%.

As for `COc1ccc(CCNC(=O)c2cnc(Cl)c(Cl)c2)cc1`, the inhibition was -2.17%.

As to `Cc1ccc(C(=O)NCC(=O)OCc2nnc(-c3ccccc3)o2)cc1`, the inhibition is -0.31%.

In the case of `COc1ccc(C(=O)/C=C/Nc2ccccn2)cc1`, the inhibition was 5.05% (active).

On to `NS(=O)(=O)c1ccc(NC(=O)COC(=O)c2c3c(nc4ccccc24)/C(=C\c2ccc4c(c2)OCO4)CCC3)cc1`, for which the inhibition was 28% (active).

In the case of `COc1cccc(CSc2nc3nc(C)cc(C)n3n2)c1`, the inhibition was -1.34%.

In the case of `COc1cc(NC(=O)c2ccc3c(c2)OCO3)ccc1NC(=O)c1cccs1`, the inhibition was -2.83%.

For the compound `COc1cc(/C=C2\CCCc3c2nc2ccccc2c3C(=O)O)cc(Cl)c1O`, the inhibition is -1.14%.

With `O=C(N/N=C\c1cccnc1)c1cc(-c2ccccc2)nc2c(Cl)cccc12`, the inhibition is -3.33%.

Turning to `O=C(N/N=C/c1coc2ccccc2c1=O)c1cc2ccccc2o1`, the inhibition was -0.92%.

As for `CN(C)c1ccnc2sc(C(=O)c3ccccc3)c(N)c12`, the inhibition was -4.61%.

`CC(=O)c1ccc(-c2ccc(Cn3c(C)nc4cc(N)c(C)nc43)cc2)cc1`: the inhibition was -0.56%.

As for `CN(C)/N=C/c1cc(Cl)cc([N+](=O)[O-])c1O`, the inhibition is 4.62% (active).

For the compound `O=C(Cc1cccs1)Nc1cccc(-c2nc3ccccc3[nH]2)c1`, the inhibition is -5.9%.

Regarding `Cc1cccc(NS(=O)(=O)c2ccc([N+](=O)[O-])cc2)n1`, the inhibition is -1.07%.

In the case of `O=C(NCCCN1CCCCCC1)C1CC(=O)N(C2CCCC2)C1` (configuration not stated), the inhibition was 6.55% (active).

For `Cc1cc([N+](=O)[O-])ccc1NC(=O)c1ccc(NC(=O)C(C)C)cc1`, the inhibition was -0.19%.

On to `Cc1ccc(C(=O)O)cc1-c1ccc(/C=C2\SC(=O)N(CC(=O)Nc3ccc4c(c3)OCO4)C2=O)o1`, for which the inhibition was 8.27% (active).

Regarding `Cc1cc(C(=O)N/N=C/c2ccc(O)c([N+](=O)[O-])c2)c(C)n1-c1ccc(F)cc1`, the inhibition is -0.78%.

Regarding `CCCNC(=O)CSc1nc(Cc2ccccc2)nc2ccccc12`, the inhibition is -3.79%.

With `CC1=C(C(=O)OCC2CCCCC2)C(c2ccc(F)cc2)NC(=O)N1` (configuration not stated), the inhibition is 28.3% (active).

Take `O=C(NCc1ccncc1)C(=O)NCC1OCCN1S(=O)(=O)c1ccc(Br)cc1` (configuration not stated): the inhibition was -1.07%.

In the case of `CCOC(=O)CCc1c(C)c2ccc(OCc3nn[nH]n3)c(C)c2oc1=O`, the inhibition was -1.75%.

As for `c1ccc(-c2nccc(-c3ccc(-n4cnc5ccccc54)cc3)n2)nc1`, the inhibition is 15.8% (active).

Take `COC(=O)c1nc(NC(=O)c2ccc(Cl)cc2)n[nH]1`: the inhibition is 7.73% (active).

Turning to `Cc1ccc(CN2CCCOCCS2(=O)=O)cc1`, the inhibition is -1.66%.

In the case of `CCOC(=O)Nc1ccc2c(c1)N(C(=O)CCCl)c1ccccc1[S@]2=O`, the inhibition is -1.86%.

For `Cc1ccnc(NC(=O)CCNS(=O)(=O)c2ccc(C)c(C)c2)c1`, the inhibition was -3.48%.

As to `CCC1=C/C(=C\c2ccc3c(c2)OCO3)C(=O)S1`, the inhibition was 6.67% (active).

For `CSC1=N/C(=C\C=C\c2cccs2)C(=O)S1`, the inhibition was 12.2% (active).

Consider `COc1ccccc1CC(=O)Nc1ccc(S(=O)(=O)N2CCCC2)cc1`, for which the inhibition was -1.76%.

Turning to `CN1C/C(=C/c2cccs2)C(=O)/C(=C\c2cccs2)C1`, the inhibition was 0.42%.

Take `COC(=O)c1nc(NC(=O)c2ccc(C(C)(C)C)cc2)n[nH]1`: the inhibition was -2.13%.

For the compound `Cc1cc(F)ccc1S(=O)(=O)N1CCCOC1CNC(=O)C(=O)NCCC1=CCCCC1` (configuration not stated), the inhibition was -1.85%.

`O=C(NCCCn1ccnc1)C(=O)NCC1OCCN1S(=O)(=O)c1cc(F)ccc1F` (configuration not stated): the inhibition was 5.52% (active).

`COc1ccccc1C(=O)N(Cc1ccc(C)o1)C1CCS(=O)(=O)C1` (configuration not stated): the inhibition is -3.51%.

Take `O=C(NCc1cccs1)c1ccc(CS(=O)Cc2ccccc2Cl)o1` (configuration not stated): the inhibition is -3%.

On to `O=C(CNC(=O)c1ccccc1F)c1ccc(Br)cc1`, for which the inhibition is -2.02%.

On to `Nc1nc(-c2ccccc2)cc(-c2ccccc2)n1`, for which the inhibition was -4.04%.
